Laboratory results reported in ChEMBL document CHEMBL2157880, “Synthesis, antimycobacterial and antibacterial activity of ciprofloxacin derivatives containing a N-substituted benzyl moiety” (2012).
Values after ≈ are worked out from the molar mass of the structure shown.

These compounds were tested on Enterococcus faecalis (assay: Ratio of compound MIC to ciprofloxacin MIC for Enterococcus faecalis 10-5).
Assay type: functional

Q: How did the Ratio turn out when `COc1ccc(CN2CCN(c3cc4c(cc3F)c(=O)c(C(=O)O)cn4C3CC3)CC2)cc1` was run?
A: 2

What follows are compounds tested on Staphylococcus epidermidis (assay: Antibacterial activity against methicillin-sensitive Staphylococcus epidermidis 10-11 after 18 to 24 hrs by NCCLS method).
Assay type: functional
Procedure, shortened: (§1)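 Standard NCCLS (M100-S11) MIC testing against Gram-positive and Gram-negative strains. Plates were incubated at 35 °C for 18–24 h. The MIC was read as the lowest concentration giving complete inhibition of visible bacterial growth.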

Q: How did the MIC turn out when `COc1ccc(CN2CCN(c3cc4c(cc3F)c(=O)c(C(=O)O)cn4C3CC3)CC2)cc1` was run?
A: 0.5 µg/mL (≈ 1.11 µM)

What follows are compounds tested on Escherichia coli (assay: Antibacterial activity against extended spectrum beta-lactamases producing Escherichia coli 10-2 after 18 to 24 hrs by NCCLS method).
Assay type: functional
Procedure, shortened: as §1

Q: `COc1ccc(CN2CCN(c3cc4c(cc3F)c(=O)c(C(=O)O)cn4C3CC3)CC2)cc1` was tested. Which MIC did it give?
A: > 128 µg/mL

These compounds were tested on Enterococcus faecalis (assay: Antibacterial activity against Enterococcus faecalis 10-5 after 18 to 24 hrs by NCCLS method).
Assay type: functional
Procedure, shortened: as §1

Q: How did the MIC turn out when `COc1ccc(CN2CCN(c3cc4c(cc3F)c(=O)c(C(=O)O)cn4C3CC3)CC2)cc1` was run?
A: 4 µg/mL (≈ 8.86 µM)

The compounds below were run on Staphylococcus aureus (assay: Antibacterial activity against Staphylococcus aureus ATCC 2592 after 18 to 24 hrs by NCCLS method).
Assay type: functional
Procedure, shortened: as §1

Q: `COc1ccc(CN2CCN(c3cc4c(cc3F)c(=O)c(C(=O)O)cn4C3CC3)CC2)cc1` was tested. Which MIC did it give?
A: 0.06 µg/mL (≈ 0.133 µM)

The compounds below were run on Pseudomonas aeruginosa (assay: Antibacterial activity against Pseudomonas aeruginosa 10-20 after 18 to 24 hrs by NCCLS method).
Assay type: functional
Procedure, shortened: as §1

Q: `COc1ccc(CN2CCN(c3cc4c(cc3F)c(=O)c(C(=O)O)cn4C3CC3)CC2)cc1` was tested. Which MIC did it give?
A: 4 µg/mL (≈ 8.86 µM)

These compounds were tested on Staphylococcus aureus (assay: Ratio of compound MIC to ciprofloxacin MIC for methicillin-sensitive Staphylococcus aureus 10-14).
Assay type: functional

Q: `COc1ccc(CN2CCN(c3cc4c(cc3F)c(=O)c(C(=O)O)cn4C3CC3)CC2)cc1` was tested. Which Ratio did it give?
A: 2

What follows are compounds tested on Staphylococcus aureus (assay: Antibacterial activity against methicillin-sensitive Staphylococcus aureus 10-14 after 18 to 24 hrs by NCCLS method).
Assay type: functional
Procedure, shortened: as §1

Q: `COc1ccc(CN2CCN(c3cc4c(cc3F)c(=O)c(C(=O)O)cn4C3CC3)CC2)cc1` was tested. Which MIC did it give?
A: 0.25 µg/mL (≈ 0.554 µM)

What follows are compounds tested on Klebsiella pneumoniae (assay: Antibacterial activity against Klebsiella pneumoniae 10-2 after 18 to 24 hrs by NCCLS method).
Assay type: functional
Procedure, shortened: as §1

Q: How did the MIC turn out when `COc1ccc(CN2CCN(c3cc4c(cc3F)c(=O)c(C(=O)O)cn4C3CC3)CC2)cc1` was run?
A: > 128 µg/mL

Each compound was assayed on Enterococcus faecalis (assay: Antibacterial activity against Enterococcus faecalis 10-6 after 18 to 24 hrs by NCCLS method).
Assay type: functional
Procedure, shortened: as §1

Q: `COc1ccc(CN2CCN(c3cc4c(cc3F)c(=O)c(C(=O)O)cn4C3CC3)CC2)cc1` was tested. Which MIC did it give?
A: 32 µg/mL (≈ 70.9 µM)

The compounds below were run on Pseudomonas aeruginosa (assay: Antibacterial activity against Pseudomonas aeruginosa 10-12 after 18 to 24 hrs by NCCLS method).
Assay type: functional
Procedure, shortened: as §1

Q: How did the MIC turn out when `COc1ccc(CN2CCN(c3cc4c(cc3F)c(=O)c(C(=O)O)cn4C3CC3)CC2)cc1` was run?
A: 2 µg/mL (≈ 4.43 µM)

The compounds below were run on Klebsiella pneumoniae (assay: Antibacterial activity against Klebsiella pneumoniae 10-4 after 18 to 24 hrs by NCCLS method).
Assay type: functional
Procedure, shortened: as §1

Q: Which MIC does the source give for `COc1ccc(CN2CCN(c3cc4c(cc3F)c(=O)c(C(=O)O)cn4C3CC3)CC2)cc1` here?
A: > 128 µg/mL

These compounds were tested on Staphylococcus aureus (assay: Ratio of compound MIC to ciprofloxacin MIC for methicillin-sensitive Staphylococcus aureus 10-11).
Assay type: functional

Q: Which Ratio does the source give for `COc1ccc(CN2CCN(c3cc4c(cc3F)c(=O)c(C(=O)O)cn4C3CC3)CC2)cc1` here?
A: 2

Each compound was assayed on Staphylococcus epidermidis (assay: Antibacterial activity against methicillin-resistant Staphylococcus epidermidis 10-10 after 18 to 24 hrs by NCCLS method).
Assay type: functional
Procedure, shortened: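 Incubated at 35 °C for 18–24 h under NCCLS (M100-S11) standards. MIC was read as the lowest concentration giving complete inhibition of visible bacterial growth.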

Q: With `COc1ccc(CN2CCN(c3cc4c(cc3F)c(=O)c(C(=O)O)cn4C3CC3)CC2)cc1` as the compound, how does the MIC read?
A: 8 µg/mL (≈ 17.7 µM)

What follows are compounds tested on Escherichia coli (assay: Antibacterial activity against Escherichia coli ATCC 25922 after 18 to 24 hrs by NCCLS method).
Assay type: functional
Procedure, shortened: as §1

Q: Which MIC does the source give for `COc1ccc(CN2CCN(c3cc4c(cc3F)c(=O)c(C(=O)O)cn4C3CC3)CC2)cc1` here?
A: 0.125 µg/mL (≈ 0.277 µM)

Each compound was assayed on Escherichia coli (assay: Antibacterial activity against extended spectrum beta-lactamases producing Escherichia coli 10-4 after 18 to 24 hrs by NCCLS method).
Assay type: functional
Procedure, shortened: as §1

Q: With `COc1ccc(CN2CCN(c3cc4c(cc3F)c(=O)c(C(=O)O)cn4C3CC3)CC2)cc1` as the compound, how does the MIC read?
A: 8 µg/mL (≈ 17.7 µM)

The compounds below were run on Streptococcus pneumoniae (assay: Ratio of compound MIC to ciprofloxacin MIC for Streptococcus pneumoniae 10-1).
Assay type: functional

Q: Which Ratio does the source give for `COc1ccc(CN2CCN(c3cc4c(cc3F)c(=O)c(C(=O)O)cn4C3CC3)CC2)cc1` here?
A: 2

The compounds below were run on Enterococcus faecium (assay: Ratio of compound MIC to ciprofloxacin MIC for Enterococcus faecium 10-6).
Assay type: functional

Q: With `COc1ccc(CN2CCN(c3cc4c(cc3F)c(=O)c(C(=O)O)cn4C3CC3)CC2)cc1` as the compound, how does the Ratio read?
A: 2

The compounds below were run on Escherichia coli (assay: Antibacterial activity against Escherichia coli 10-2 after 18 to 24 hrs by NCCLS method).
Assay type: functional
Procedure, shortened: as §1

Q: Which MIC does the source give for `COc1ccc(CN2CCN(c3cc4c(cc3F)c(=O)c(C(=O)O)cn4C3CC3)CC2)cc1` here?
A: 8 µg/mL (≈ 17.7 µM)

These compounds were tested on Staphylococcus aureus (assay: Antibacterial activity against methicillin-sensitive Staphylococcus aureus 10-13 after 18 to 24 hrs by NCCLS method).
Assay type: functional
Procedure, shortened: as §1

Q: How did the MIC turn out when `COc1ccc(CN2CCN(c3cc4c(cc3F)c(=O)c(C(=O)O)cn4C3CC3)CC2)cc1` was run?
A: 0.25 µg/mL (≈ 0.554 µM)

Each compound was assayed on Staphylococcus epidermidis (assay: Ratio of compound MIC to ciprofloxacin MIC for methicillin-sensitive Staphylococcus epidermidis 10-11).
Assay type: functional

Q: With `COc1ccc(CN2CCN(c3cc4c(cc3F)c(=O)c(C(=O)O)cn4C3CC3)CC2)cc1` as the compound, how does the Ratio read?
A: 2

These compounds were tested on Enterococcus faecalis (assay: Ratio of compound MIC to ciprofloxacin MIC for Enterococcus faecalis 10-6).
Assay type: functional

Q: For `COc1ccc(CN2CCN(c3cc4c(cc3F)c(=O)c(C(=O)O)cn4C3CC3)CC2)cc1`, which Ratio is on record?
A: 2

What follows are compounds tested on Streptococcus pneumoniae (assay: Ratio of compound MIC to ciprofloxacin MIC for Streptococcus pneumoniae 10-6).
Assay type: functional

Q: With `COc1ccc(CN2CCN(c3cc4c(cc3F)c(=O)c(C(=O)O)cn4C3CC3)CC2)cc1` as the compound, how does the Ratio read?
A: 2

These compounds were tested on Klebsiella pneumoniae (assay: Antibacterial activity against extended spectrum beta-lactamases producing Klebsiella pneumoniae 10-3 after 18 to 24 hrs by NCCLS method).
Assay type: functional
Procedure, shortened: as §1

Q: For `COc1ccc(CN2CCN(c3cc4c(cc3F)c(=O)c(C(=O)O)cn4C3CC3)CC2)cc1`, which MIC is on record?
A: > 128 µg/mL

These compounds were tested on Staphylococcus aureus (assay: Antibacterial activity against methicillin-sensitive Staphylococcus aureus 10-11 after 18 to 24 hrs by NCCLS method).
Assay type: functional
Procedure, shortened: as §1

Q: With `COc1ccc(CN2CCN(c3cc4c(cc3F)c(=O)c(C(=O)O)cn4C3CC3)CC2)cc1` as the compound, how does the MIC read?
A: 0.125 µg/mL (≈ 0.277 µM)

The compounds below were run on Pseudomonas aeruginosa (assay: Antibacterial activity against Pseudomonas aeruginosa 10-5 after 18 to 24 hrs by NCCLS method).
Assay type: functional
Procedure, shortened: as §1

Q: Which MIC does the source give for `COc1ccc(CN2CCN(c3cc4c(cc3F)c(=O)c(C(=O)O)cn4C3CC3)CC2)cc1` here?
A: 4 µg/mL (≈ 8.86 µM)
